From paper PMC9015489 (Chemmedchem, 2022)

How the values were obtained:
[1] = Experimental distribution coefficient logD7.4; assay type: physicochemical; conditions: pH 7.4
NRF2‐ARE pathway = experiment: AREc32 luciferase reporter gene assay; assay type: cell-based; conditions: for ARE specificity ratio, SR: SR = IC10/ECIR1.5, AREc32 cells, 24 h exposure
Method in brief: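 AREc32 cells in DMEM+GlutaMAX with 10% FBS and pen/strep, 2650/well, attached 24 h at 37 °C, 5% CO2. Test compound (1×10−15 to 1×10−2 M) for 24 h; tert‐butylhydroquinone as positive control. Luciferase read after PBS washes and Tris/Triton lysis. IR = signal/mean unexposed; ECIR1.5 by linear fit for IR<4. Imaged confluency versus unexposed cells gave IC10 from the linear range.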

human serum albumin = human serum albumin (Homo sapiens, UniProt P02768); experiment: Plasma protein binding estimated by an HPLC-based method; assay type: in vitro ADME
[2] = biological target: human adenosine A2A receptors (Homo sapiens, UniProt P29274); experiment: Radioligand competition binding assay with [3H]CGS-21680
Method in brief: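 Membranes from CHO-S cells recombinantly expressing the human adenosine A2A receptor. Competition with the A2A-selective agonist radioligand [3H]CGS-21680. Test compound run at concentrations from 10 nM to 100 μM. Read-out is % inhibition of radioligand binding, with Ki estimated; n=3.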

SARS‐CoV‐2 (B.3 strain) = experiment: Vero-E6 SARS-CoV-2 plaque reduction assay; assay type: cell-based
[3] = read-out: % inhibition of radioligand binding

Sequence of human serum albumin (P02768 25-609): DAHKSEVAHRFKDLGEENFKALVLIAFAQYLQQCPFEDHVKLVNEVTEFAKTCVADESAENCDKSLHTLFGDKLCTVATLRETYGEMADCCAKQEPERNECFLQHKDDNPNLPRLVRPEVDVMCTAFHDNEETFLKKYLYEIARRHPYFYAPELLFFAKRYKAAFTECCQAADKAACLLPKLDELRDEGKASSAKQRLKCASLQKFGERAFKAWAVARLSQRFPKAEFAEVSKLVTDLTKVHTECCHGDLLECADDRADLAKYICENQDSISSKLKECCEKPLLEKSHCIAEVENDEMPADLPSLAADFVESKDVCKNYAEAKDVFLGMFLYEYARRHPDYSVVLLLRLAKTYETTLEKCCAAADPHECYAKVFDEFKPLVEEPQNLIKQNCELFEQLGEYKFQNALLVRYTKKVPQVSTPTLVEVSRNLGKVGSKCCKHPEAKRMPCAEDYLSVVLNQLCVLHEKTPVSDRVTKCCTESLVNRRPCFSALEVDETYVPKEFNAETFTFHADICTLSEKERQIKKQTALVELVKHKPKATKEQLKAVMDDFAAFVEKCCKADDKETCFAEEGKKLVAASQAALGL
Sequence of human adenosine A2A receptors (P29274 whole entry): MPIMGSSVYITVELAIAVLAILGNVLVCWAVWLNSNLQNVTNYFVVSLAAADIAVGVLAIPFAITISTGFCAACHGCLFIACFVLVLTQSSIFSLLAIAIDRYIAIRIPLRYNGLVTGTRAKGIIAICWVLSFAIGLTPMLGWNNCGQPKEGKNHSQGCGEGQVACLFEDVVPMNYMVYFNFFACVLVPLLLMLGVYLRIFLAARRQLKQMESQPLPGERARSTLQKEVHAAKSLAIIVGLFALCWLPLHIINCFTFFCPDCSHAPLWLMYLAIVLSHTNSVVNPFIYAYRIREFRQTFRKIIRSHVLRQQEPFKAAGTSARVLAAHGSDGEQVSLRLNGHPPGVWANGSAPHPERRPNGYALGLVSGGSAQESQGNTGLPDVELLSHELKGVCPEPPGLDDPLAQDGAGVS

Row | SMILES | chromatographic logD [1] | ARE specificity ratio, SR (NRF2‐ARE pathway) | fraction unbound (human serum albumin) | also measured
1 | C=C1CCC2[C@](C)(C(=O)NCCC)[C@H](O)CC[C@@]2(C)[C@@H]1C/C=C1/C(=O)OC[C@H]1O (stereo partly drawn) [16 a, (1S,2R,4aS,5R)‐2‐Hydroxy‐5‐[(2E)‐2‐[(4S)‐4‐hydroxy‐2‐oxo‐tetrahydrofuran‐3‐ylidene]ethyl]‐1,4 a‐dimethyl‐6‐methylene‐N‐propyl‐decalin‐1‐carboxamide] | 1.9 | 35.6 | 0.17 | 
2 | C=C1CCC2[C@](C)(C(=O)NCCc3ccccc3)[C@H](O)CC[C@@]2(C)[C@@H]1C/C=C1/C(=O)OC[C@H]1O (stereo partly drawn) [16 b, (1S,2R,4aS,5R)‐2‐Hydroxy‐5‐[(2E)‐2‐[(4S)‐4‐hydroxy‐2‐oxo‐tetrahydrofuran‐3‐ylidene]ethyl]‐1,4 a‐dimethyl‐6‐methylene‐N‐(2‐phenylethyl)decalin‐1‐carboxamide] | 2.5 | 10.8 | 0.62 | 
3 | C=C1CCC2[C@](C)(C(=O)NCCOCCOCCOCCOC)[C@H](O)CC[C@@]2(C)[C@@H]1C/C=C1/C(=O)OC[C@H]1O (stereo partly drawn) [16 c, (1S,2R,4aS,5R)‐2‐Hydroxy‐5‐[(2E)‐2‐[(4S)‐4‐hydroxy‐2‐oxo‐tetrahydrofuran‐3‐ylidene]ethyl]‐N‐[2‐[2‐[2‐(2‐methoxy‐ethoxy)ethoxy]ethoxy]ethyl]‐1,4 a‐dimethyl‐6‐methylene‐decalin‐1‐carboxamide] | 1.3 | 13.3 | 0.08 | 
4 | C=C1CC[C@@H]2[C@](C)(CO)[C@H](O)CC[C@@]2(C)[C@@H]1C/C=C1/C(=O)OC[C@H]1O [Compound 1, Andrographolide] |  | 19.4 |  | Ki [2]: > 100 µM; inhibition at 10 µM [2, 3]: 7%; inhibition at 100 µM [2, 3]: 33%; Effect on Vero-E6 cell proliferation (crystal violet staining) (Vero‐E6 cells; at 10 μM): inhibited cell proliferation; Toxicity on attached Vero-E6 cells (Vero‐E6 cells; at any concentration (0.5-10 μM)): did not show toxicity
5 | C=C1CCC2[C@](C)(CO)[C@H](O)CC[C@@]2(C)[C@@H]1CCC1C(=O)OC[C@H]1O (stereo partly drawn) [Compound 11, (4S)‐3‐[2‐[(1R,5R,6R,8aS)‐6‐Hydroxy‐5‐(hydroxymethyl)‐5,8 a‐dimethyl‐2‐methylene‐decalin‐1‐yl]ethyl]‐4‐hydroxy‐tetrahydrofuran‐2‐one] |  |  |  | Anti-SARS-CoV-2 activity (in words) (SARS‐CoV‐2 (B.3 strain)): did not possess anti‐SARS‐CoV‐2 activities
6 | CC(C)(C)c1cc(O)ccc1O [Tert‐butylhydroquinone, reference compound] |  |  |  | ECIR1.5 (NRF2‐ARE pathway; effect concentration causing an induction ratio (IR) of 1.5, linear model, 24 h): 3.4 ± 0.2 µM
